Test [1] deals with DNA gyrase (Escherichia coli). The test is described as follows: Inhibition of Escherichia coli JM109 DNA gyrase assessed as DNA triple helix formation by supercoiling assay.
Test [2] addresses DNA gyrase subunit A (Escherichia coli K-12) (UniProt P0AES4). The test is described as follows: Inhibition of Escherichia coli K-12 DNA gyrase A expressed in Escherichia coli DC2 assessed as compound concentration required for => 4-fold induction of luxCDABE operon by reported gene assay. In short, it runs like this: (§1)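 E. coli DC2 carrying a gyrA or sulA promoter–luxCDABE (Photorhabdus) fusion plasmid. Grown overnight at 37°C in LB with 2 μg/ml tetracycline, then diluted 1:100 in LB without tetracycline and precultured 1.5 h at 37°C. Compounds were added from DMSO stocks to 1% final DMSO and incubated 5 h at 37°C. Bioluminescence was divided by A595, and induction factor is the treated/untreated ratio. The value is the lowest test concentration giving ≥4-fold induction.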

For test [3], the target named is T1, Cell division inhibitor SulA (Escherichia coli K-12) (UniProt P0AFZ5).
T1 sequence (whole entry): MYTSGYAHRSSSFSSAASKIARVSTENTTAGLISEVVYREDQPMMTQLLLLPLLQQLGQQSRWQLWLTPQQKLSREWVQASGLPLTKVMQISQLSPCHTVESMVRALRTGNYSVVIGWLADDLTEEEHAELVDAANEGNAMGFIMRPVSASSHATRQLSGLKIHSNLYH
The test is described as follows: Inhibition of Escherichia coli K-12 DNA sulA expressed in Escherichia coli DC2 assessed as compound concentration required for => 4-fold induction of luxCDABE operon by reported gene assay. Put shortly:
as §1

In the next test the target is DNA gyrase subunit B (Escherichia coli, UniProt P0AES6). The test is described as follows: Inhibition of Escherichia coli JM109 DNA gyrase subunit B assessed as ATP hydrolysis by ATPase assay.

This note sets out measurements from ChEMBL document CHEMBL1275417, “Biological activities of novel gyrase inhibitors of the aminocoumarin class” (Antimicrob Agents Chemother, 2008).

As a reminder, the IC50 is the concentration that inhibits the measured activity by half.

Calls of active or inactive are those of the source. The calls are words filed in the database; no cut-off is given here. Some results are limits rather than exact numbers.

Chain of DNA gyrase subunit A (Escherichia coli K-12) (P0AES4 whole entry, the tested form may be a part): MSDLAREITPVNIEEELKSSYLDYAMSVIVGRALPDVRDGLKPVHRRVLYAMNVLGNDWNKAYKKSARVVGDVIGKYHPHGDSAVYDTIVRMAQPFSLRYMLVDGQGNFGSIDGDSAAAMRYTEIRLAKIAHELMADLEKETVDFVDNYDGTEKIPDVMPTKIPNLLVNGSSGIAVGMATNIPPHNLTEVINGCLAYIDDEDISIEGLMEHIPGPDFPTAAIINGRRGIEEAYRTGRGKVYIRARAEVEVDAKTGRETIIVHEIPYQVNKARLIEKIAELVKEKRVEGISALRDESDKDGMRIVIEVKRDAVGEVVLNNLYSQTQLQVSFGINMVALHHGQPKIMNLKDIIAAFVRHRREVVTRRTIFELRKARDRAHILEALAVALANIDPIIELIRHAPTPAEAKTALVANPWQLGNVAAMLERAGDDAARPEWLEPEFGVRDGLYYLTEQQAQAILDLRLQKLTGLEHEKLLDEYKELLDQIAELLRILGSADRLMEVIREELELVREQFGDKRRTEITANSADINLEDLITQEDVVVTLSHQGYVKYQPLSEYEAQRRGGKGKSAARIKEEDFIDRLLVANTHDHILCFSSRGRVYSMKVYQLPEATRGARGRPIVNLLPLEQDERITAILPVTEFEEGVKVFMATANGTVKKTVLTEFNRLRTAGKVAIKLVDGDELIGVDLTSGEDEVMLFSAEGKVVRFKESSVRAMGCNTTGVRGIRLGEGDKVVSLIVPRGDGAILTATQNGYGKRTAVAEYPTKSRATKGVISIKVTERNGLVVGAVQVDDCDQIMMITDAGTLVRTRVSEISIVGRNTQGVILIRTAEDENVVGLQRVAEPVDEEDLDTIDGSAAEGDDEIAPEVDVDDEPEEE

As for `CO[C@@H]1[C@@H](OC(=O)c2ccc(C)[nH]2)[C@@H](O)[C@H](Oc2ccc3c(O)c(NC(=O)/C=C/c4ccc(O)c(Cl)c4)c(=O)oc3c2)OC1(C)C`, the figures for the IC50 (in test [1]; on DNA gyrase subunit B) were 0.28 µM and 0.276 µM, respectively. Further, the Activity in test [2] and in test [3] was 50 µM throughout.

For `COc1cc(C(=O)Nc2c(O)c3ccc(O[C@@H]4OC(C)(C)[C@H](OC)[C@@H](O)[C@H]4O)c(C)c3oc2=O)ccc1O`, the result in test [2] and in test [3] was inactive. Moreover, the IC50 at DNA gyrase subunit B was above 10 µM.

Regarding `COc1cc(C(=O)Nc2c(O)c3ccc(O[C@@H]4OC(C)(C)[C@H](OC)[C@@H](O)[C@H]4OC(=O)c4ccc(C)[nH]4)c(Cl)c3oc2=O)ccc1O`, the IC50 turned out to be 0.46 µM in test [1] and 0.891 µM on DNA gyrase subunit B. For the same compound, the result in test [2] was inactive. Also, the Activity in test [3] turned out to be 100 µM.

With `CO[C@@H]1[C@@H](O)[C@@H](OC(=O)c2ccc(C)[nH]2)[C@H](Oc2ccc3c(O)c(NC(=O)/C=C/c4ccccc4)c(=O)oc3c2Cl)OC1(C)C`, the half-inhibitory concentration (IC50) turned out to be 1.2 µM in test [1] and 0.598 µM on DNA gyrase subunit B. In addition, the Activity in test [2] is above 100 µM. In test [3], the result was inactive.

With `CO[C@@H]1[C@@H](OC(=O)c2ccc(C)[nH]2)[C@@H](O)[C@H](Oc2ccc3c(O)c(NC(=O)c4ccccc4)c(=O)oc3c2C)OC1(C)C`, the Activity in test [2] and in test [3] was 6.3 µM throughout. The IC50 on DNA gyrase subunit B came out at 0.131 µM.

Consider `CCCc1cc(C(=O)Nc2c(O)c3ccc(O[C@@H]4OC(C)(C)[C@H](OC)[C@@H](O)[C@H]4O)c(C)c3oc2=O)ccc1O`, for which, in test [2], the Activity was 3.1 µM. The result in test [3] was inactive. The concentration for half-maximal inhibition (IC50) on DNA gyrase subunit B was above 10 µM.

Regarding `C=CCc1cc(C(=O)Nc2c(O)c3ccc(O[C@@H]4OC(C)(C)[C@H](OC)[C@@H](O)[C@H]4OC(=O)c4ccc(C)[nH]4)c(C)c3oc2=O)ccc1O`, the values for the half-maximal inhibitory concentration (IC50) (in test [1]; at DNA gyrase subunit B) were 0.46 µM and 2.79 µM, respectively. For the same compound, the outcome in test [2] was inactive. Also, the Activity in test [3] was found to be 100 µM.

Turning to `COc1cc(C(=O)Nc2c(O)c3ccc(O[C@@H]4OC(C)(C)[C@H](OC)[C@@H](OC(=O)c5ccc(C)[nH]5)[C@H]4O)cc3oc2=O)ccc1O`, the IC50 in test [1] is 0.075 µM; on DNA gyrase subunit B, 0.185 µM. The Activity in test [2] and in test [3] was 25 µM in each case.

With `CO[C@@H]1[C@@H](O)[C@@H](OC(=O)c2ccc(C)[nH]2)[C@H](Oc2ccc3c(O)c(NC(=O)c4cc(C)c(O)c(C)c4)c(=O)oc3c2Cl)OC1(C)C`, the IC50 is 0.32 µM in test [1] and 0.376 µM on DNA gyrase subunit B. Moreover, the Activity in test [2] and in test [3] was 100 µM in each case.

With `CO[C@@H]1[C@@H](O)[C@@H](OC(=O)c2ccc(C)[nH]2)[C@H](Oc2ccc3c(O)c(NC(=O)c4ccccc4)c(=O)oc3c2Cl)OC1(C)C`, the concentration for half-maximal inhibition (IC50) was determined as 0.11 µM in test [1] and 0.297 µM on DNA gyrase subunit B. In addition, the figures for the Activity in test [2] and in test [3] were above 100 µM and 50 µM, respectively.

Turning to `CO[C@@H]1[C@@H](O)[C@@H](O)[C@H](Oc2ccc3c(O)c(NC(=O)c4cc(C)c(O)c(C)c4)c(=O)oc3c2C)OC1(C)C`, the outcome in test [2] and in test [3] was inactive. Also, the concentration for half-maximal inhibition (IC50) at DNA gyrase subunit B was above 10 µM.

In the case of `CO[C@@H]1[C@@H](O)[C@@H](OC(=O)c2ccc(C)[nH]2)[C@H](Oc2ccc3c(O)c(NC(=O)c4ccc(N)c(C)c4)c(=O)oc3c2C)OC1(C)C`, the results for the concentration for half-maximal inhibition (IC50) (in test [1]; at DNA gyrase subunit B) were 0.19 µM and 0.784 µM, respectively. Moreover, the Activity in test [2] was above 100 µM; in test [3] it was 100 µM.

Take `CCCc1cc(C(=O)Nc2c(O)c3ccc(O[C@@H]4OC(C)(C)[C@H](OC)[C@@H](O)[C@H]4OC(=O)c4ccc(C)[nH]4)c(C)c3oc2=O)ccc1O`: the IC50 in test [1] came out at 0.14 µM; on DNA gyrase subunit B it was 0.758 µM. The Activity in test [2] was 25 µM; in test [3], 100 µM.

With `CO[C@@H]1[C@@H](OC(=O)c2ccc(C)[nH]2)[C@@H](O)[C@H](Oc2ccc3c(O)c(NC(=O)/C=C/c4ccccc4)c(=O)oc3c2C)OC1(C)C`, in test [2], the outcome was inactive. In addition, the Activity in test [3] stood at 50 µM. Besides, the half-maximal inhibitory concentration (IC50) at DNA gyrase subunit B is 0.106 µM.

For the compound `CO[C@@H]1[C@@H](O)[C@@H](OC(=O)c2ccc(C)[nH]2)[C@H](Oc2ccc3c(O)c(NC(=O)c4ccc(SC)cc4)c(=O)oc3c2Cl)OC1(C)C`, the result in test [2] was inactive. Also, the Activity in test [3] turned out to be 12.5 µM. Further, the 50% inhibitory concentration (IC50) at DNA gyrase subunit B came to 0.28 µM.

As for `CO[C@@H]1[C@@H](OC(=O)c2ccc(C)[nH]2)[C@@H](O)[C@H](Oc2ccc3c(O)c(NC(=O)/C=C/c4ccc(O)c(Cl)c4)c(=O)oc3c2Cl)OC1(C)C`, the IC50 in test [1] turned out to be 0.032 µM; at DNA gyrase subunit B, 0.137 µM. Further, the Activity in test [2] and in test [3] was 25 µM throughout.

Turning to `CO[C@@H]1[C@@H](O)[C@@H](O)[C@H](Oc2ccc3c(O)c(NC(=O)c4ccccc4)c(=O)oc3c2C)OC1(C)C`, the outcome in test [2] and in test [3] was inactive. The concentration for half-maximal inhibition (IC50) on DNA gyrase subunit B was above 10 µM.

Take `CO[C@@H]1[C@@H](OC(=O)c2ccc(C)[nH]2)[C@@H](O)[C@H](Oc2ccc3c(O)c(NC(=O)c4ccccc4)c(=O)oc3c2Cl)OC1(C)C`: the results for the IC50 (in test [1]; at DNA gyrase subunit B) were below 0.005 µM and 0.072 µM, respectively. Also, the Activity in test [2] and in test [3] was 3.1 µM in each case.

Turning to `CO[C@@H]1[C@@H](OC(=O)c2ccc(C)[nH]2)[C@@H](O)[C@H](Oc2ccc3c(O)c(NC(=O)c4ccccc4)c(=O)oc3c2)OC1(C)C`, the IC50 in test [1] was 0.05 µM; on DNA gyrase subunit B, 0.219 µM. In addition, the Activity in test [2] and in test [3] was 50 µM each time.

In the case of `CO[C@@H]1[C@@H](O)[C@@H](O)[C@H](Oc2ccc3c(O)c(NC(=O)/C=C/c4ccccc4)c(=O)oc3c2C)OC1(C)C`, the result in test [2] and in test [3] was inactive. In addition, the concentration for half-maximal inhibition (IC50) at DNA gyrase subunit B is above 10 µM.
